Reference: ChEMBL document CHEMBL1131322, “Simultaneous measurement of nineteen binding constants of peptides to vancomycin using affinity capillary electrophoresis-mass spectrometry” (J Med Chem, 1998)
Square brackets hold non-standard residues; d marks the D form. Peptide text beside a SMILES is read from it. * marks the point of attachment. ξ: configuration not given here. Fmoc = O=C(OCC1c2ccccc2-c2ccccc21)*; ξV = CC(C)C(N)C(=O)O

Key:
[1] = Binding constant at vancomycin was measured using affinity capillary electrophoresis-MS.
Outline: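 Mixture of Fmoc-DXYA (all-D) peptides plus Fmoc-G EOF marker injected together hydrodynamically (10 cm, 10 s) into an uncoated 50 cm capillary. Running buffer was 20 mM Tris-acetate pH 8.1 with 0–100 μM vancomycin, run at 400–500 V/cm. On-line ESI triple-quadrupole MS detected free peptide ions. Kd came from marker-corrected mobility shifts by Scatchard analysis.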

[2] = Binding constant at vancomycin was measured using affinity capillary electrophoresis-UV.
Outline: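 Receptor-in-buffer mobility-shift ACE with UV detection was used, running individual ligands. Capillary was 30 cm effective length, 37 cm total length, at 20 kV. Kd was obtained by Scatchard analysis of mobility versus vancomycin concentration.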

Structure (SMILES)	Kd [1]	Kd [2]
CC[C@@H](C)[C@H](NC(=O)[C@H](CC(=O)O)NC(=O)OCC1c2ccccc2-c2ccccc21)C(=O)N[C@@H](Cc1ccc(O)cc1)C(=O)N[C@@H](C)C(=O)O	21 µM	19 µM
C[C@H](NC(=O)[C@H](Cc1ccc(O)cc1)NC(=O)[C@@H](NC(=O)[C@H](CC(=O)O)NC(=O)OCC1c2ccccc2-c2ccccc21)[C@H](C)O)C(=O)O	24 µM	21 µM
C[C@H](NC(=O)[C@H](Cc1ccc(O)cc1)NC(=O)[C@H](Cc1ccccc1)NC(=O)[C@H](CC(=O)O)NC(=O)OCC1c2ccccc2-c2ccccc21)C(=O)O (Fmoc-DFYA-OH)	8.9 µM	9.6 µM
C[C@H](NC(=O)[C@H](Cc1ccc(O)cc1)NC(=O)CNC(=O)[C@H](CC(=O)O)NC(=O)OCC1c2ccccc2-c2ccccc21)C(=O)O (Fmoc-DGYA-OH)	21 µM	18 µM
C[C@H](NC(=O)[C@H](Cc1ccc(O)cc1)NC(=O)[C@H](Cc1c[nH]cn1)NC(=O)[C@H](CC(=O)O)NC(=O)OCC1c2ccccc2-c2ccccc21)C(=O)O (Fmoc-DHYA-OH)	8.2 µM	7.1 µM
C[C@H](NC(=O)[C@H](Cc1ccc(O)cc1)NC(=O)[C@@H]1CCCN1C(=O)[C@H](CC(=O)O)NC(=O)OCC1c2ccccc2-c2ccccc21)C(=O)O (Fmoc-DPYA-OH)	16 µM	14 µM
C[C@H](NC(=O)[C@H](Cc1ccc(O)cc1)NC(=O)[C@H](Cc1c[nH]c2ccccc12)NC(=O)[C@H](CC(=O)O)NC(=O)OCC1c2ccccc2-c2ccccc21)C(=O)O (Fmoc-DWYA-OH)	12 µM	14 µM
C[C@H](NC(=O)[C@H](Cc1ccc(O)cc1)NC(=O)[C@H](Cc1ccc(O)cc1)NC(=O)[C@H](CC(=O)O)NC(=O)OCC1c2ccccc2-c2ccccc21)C(=O)O (Fmoc-DYYA-OH)	7.4 µM	6.8 µM
CC(C)C(NC(=O)[C@H](CC(=O)O)NC(=O)OCC1c2ccccc2-c2ccccc21)C(=O)N[C@@H](Cc1ccc(O)cc1)C(=O)N[C@@H](C)C(=O)O (stereo partly drawn) (Fmoc-D[ξV]YA-OH)	10 µM	12 µM

More lines, now with the values ahead:

Kd [1]	Kd [2]	Structure (SMILES)
8.2 µM	7.2 µM	C[C@H](NC(=O)[C@H](Cc1ccc(O)cc1)NC(=O)[C@H](C)NC(=O)[C@H](CC(=O)O)NC(=O)OCC1c2ccccc2-c2ccccc21)C(=O)O (Fmoc-DAYA-OH)
6.6 µM	7.2 µM	C[C@H](NC(=O)[C@H](Cc1ccc(O)cc1)NC(=O)[C@H](CC(=O)O)NC(=O)[C@H](CC(=O)O)NC(=O)OCC1c2ccccc2-c2ccccc21)C(=O)O (Fmoc-DDYA-OH)
8.5 µM	10 µM	C[C@H](NC(=O)[C@H](Cc1ccc(O)cc1)NC(=O)[C@H](CCC(=O)O)NC(=O)[C@H](CC(=O)O)NC(=O)OCC1c2ccccc2-c2ccccc21)C(=O)O (Fmoc-DEYA-OH)
12 µM	13 µM	C[C@H](NC(=O)[C@H](Cc1ccc(O)cc1)NC(=O)[C@H](CCCCN)NC(=O)[C@H](CC(=O)O)NC(=O)OCC1c2ccccc2-c2ccccc21)C(=O)O (Fmoc-DKYA-OH)
5.1 µM	5.6 µM	CC(C)C[C@H](NC(=O)[C@H](CC(=O)O)NC(=O)OCC1c2ccccc2-c2ccccc21)C(=O)N[C@@H](Cc1ccc(O)cc1)C(=O)N[C@@H](C)C(=O)O (Fmoc-DLYA-OH)
7.6 µM	7.1 µM	CSCC[C@H](NC(=O)[C@H](CC(=O)O)NC(=O)OCC1c2ccccc2-c2ccccc21)C(=O)N[C@@H](Cc1ccc(O)cc1)C(=O)N[C@@H](C)C(=O)O (Fmoc-DMYA-OH)
12 µM	11 µM	C[C@H](NC(=O)[C@H](Cc1ccc(O)cc1)NC(=O)[C@H](CC(N)=O)NC(=O)[C@H](CC(=O)O)NC(=O)OCC1c2ccccc2-c2ccccc21)C(=O)O (Fmoc-DNYA-OH)
15 µM	14 µM	C[C@H](NC(=O)[C@H](Cc1ccc(O)cc1)NC(=O)[C@H](CCC(N)=O)NC(=O)[C@H](CC(=O)O)NC(=O)OCC1c2ccccc2-c2ccccc21)C(=O)O (Fmoc-DQYA-OH)
11 µM	13 µM	C[C@H](NC(=O)[C@H](Cc1ccc(O)cc1)NC(=O)[C@H](CCCN=C(N)N)NC(=O)[C@H](CC(=O)O)NC(=O)OCC1c2ccccc2-c2ccccc21)C(=O)O (Fmoc-DRYA-OH)
14 µM	13 µM	C[C@H](NC(=O)[C@H](Cc1ccc(O)cc1)NC(=O)[C@H](CO)NC(=O)[C@H](CC(=O)O)NC(=O)OCC1c2ccccc2-c2ccccc21)C(=O)O (Fmoc-DSYA-OH)
